Screening data: PubChem, several laboratories
CHOP inhibitor: CHOP inhibition in unfolded protein response; CHO-K1 CHOP-promoter luciferase, tunicamycin-induced, 15-18 h; inhibition, % at 10 µM; actives 3.8% (n = 220,000);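 active = compounds that reduced the stress-induced luciferase reporter signal by more than about 70% of percent inhibition, limit read from the data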;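 note: 0% = tunicamycin plus vehicle and 100% = wells without tunicamycin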
697 NFkB inh: inhibitors of the PMA/ionomycin-induced NF-kB reporter in 697 B cells; AID 435022; inhibition, % at 4 µM; 697 B-cell NF-kB luciferase reporter, 16 h; actives 0.33% (n = 330,000); in the data active = inhibition above about 35%
Jurkat NFkB inh: inhibitors of the PMA/ionomycin-induced NF-kB reporter in Jurkat cells | PMA/ionomycin-induced NF-kB luciferase reporter, luminescence | actives 0.53% (n = 330,000) | AID 435003 | inhibition, % at 4 µM; in the data active = inhibition above about 50%
XBP1 UPR activ: adaptive UPR (XBP1) activation | CHO-XBP1 luciferase reporter, IRE1-XBP1 UPR activation, luminescence; percent of tunicamycin response, DMSO as zero | activation, % at 20 µM | actives 0.33% (n = 330,000) | AID 463104;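 active = versus positive control, 20 µM dose yields 30% or more activation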;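 note: 100% = tunicamycin at 10 µg/mL and 0% = DMSO only wells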
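Material: CHO cell line with stable XBP1 luciferase reporter; schedule: 16-18 h cell attachment at 37 °C, then 6 h compound exposure; signal: glow luminescence from Steady-Glo reagent; medium: serum-containing F12 medium, 10% FBS; benchmarks: tunicamycin 10 µg/mL and vehicle-only wells; read-out: percent activation relative to tunicamycin reference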
UPR CHOP act: activators of apoptotic arm of unfolded protein response (CHOP); activation, % at 10 µM; actives 0.34% (n = 330,000); CHO-CHOP luciferase reporter, UPR activation, luminescence; percent of tunicamycin response over DMSO baseline; AID 449763;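 active = at 10 µM dose, activation of 40% or more, normalized to positive control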;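 note: 100% = tunicamycin at 10 µg/mL and 0% = DMSO alone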
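Evaluation: % reporter activation, DMSO baseline versus tunicamycin full activation; System: CHO-CHOP luciferase reporter cell line; Input: 500 cells/well; Incubation: 6 h compound treatment, 37 °C; Measured by: Steady-Glo luciferase luminescence; Dosing: one dose, 10 µM in 0.5% DMSO; Buffer or medium: F12 medium, 10% FBS; Benchmarks: positive tunicamycin 10 µg/mL, negative DMSO alone.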
697 NFkB conf: lowers PMA/ionomycin-induced NF-kB signal in 697 B cells | shares compounds with 697 NFkB inh | 697 B-cell NF-kB luciferase, 16 h | inhibition, % at 4 µM | actives 35% (n = 2,000) | AID 449746; in the data active = inhibition mostly above about 28%, no sharp cut-off; inactive = mostly below about 22%
The depositor's hits bear a star; i = inactive; / = no result given. This excerpt belongs to a sample that is enriched for hits.

SMILES	CHOP inhibitor	697 NFkB inh	Jurkat NFkB inh	XBP1 UPR activ	UPR CHOP act	697 NFkB conf
Cc1cccc(/C=C2\CCC(=C3SCCCS3)C2=O)c1	78*	-319	-119	-12	-8	-358
Cc1ccccc1-c1nnc(SCC(=O)Nc2cccc(C)c2C)o1	11	37*	-33	1	-2	14
CC(C)(C)c1ccc(C(=O)NC(=S)Nc2ccc(N3CCOCC3)cc2)cc1	8	-334	-59	-4	1	13
COc1cc(/C=C2\SC(=O)N(CCNC(=O)c3sc4cc(F)ccc4c3Cl)C2=O)cc(OC)c1OC	26	21	12	-2	0	/
CCOC(=O)C1CCN(c2ncnc3c2cnn3-c2ccc(OC)cc2)CC1	30	47*	-4	3	3	36*
Cc1ccc(COc2ccc(CNCCCN3CCCCCC3=O)cc2)cc1	/	-1	-16	0	2	/
CCc1ccc(NS(=O)(=O)c2ccc(C)c(C(=O)N3CCOCC3)c2)cc1	/	8	18	-6	-2	/
CCCn1c(O)c(N=NC(=O)c2ccco2)c2ccccc21	6	-4	0	6	3	/
CC1(C)CC2CC(C)(CN2S(=O)(=O)c2ccc(C(=O)Nc3ccc(S(=O)(=O)N4CCOCC4)cc3)cc2)C1 (configuration not stated)	47	54*	34	-2	0	35*
O=C(Nc1cccc(S(=O)(=O)Nc2ccc(Cl)cc2)c1)c1ccc(Cl)nc1	73*	57*	41	0	2	53*
COc1cc2c(cc1NC(=O)c1ccc(C(C)(C)C)cc1)CCCC2	0	i	-61	-2	-1	-486
Cc1oc(-c2ccc(Cl)cc2)nc1CS(=O)CC(=O)NCc1ccco1 (configuration not stated)	/	-13	16	-1	0	/
Cc1ccc(Sc2cc(NCCCO)c([N+](=O)[O-])c3nonc23)cc1	15	46*	-9	-3	23	44*
O=C(N/N=C/c1cccc([N+](=O)[O-])c1)C(=O)N1CCCCCC1	/	28	15	-1	-3	/
Cc1nnc2ccc(-c3cccc(NS(=O)(=O)c4cc(F)ccc4F)c3)nn12	/	38*	-12	3	-2	-1
CC(=O)NC(=S)Nc1ccc(NC(=O)c2cccnc2Cl)cc1	7	-6	-17	-1	1	/
CCOc1ccc(-c2cc(CCCC(=O)NCCCOC)no2)cc1	68	53*	-2	-5	-4	32*
CC(=O)c1cccc(NC(=O)COC(=O)c2n[nH]c3ccccc23)c1	1	14	2	-1	2	/
CC(C)(CN1CCCCC1)NS(=O)(=O)c1ccc(Cl)cc1	24	5	-11	-2	-1	/
O=[N+]([O-])c1ccc(Sc2cc[n+]([O-])c3ccccc23)c([N+](=O)[O-])c1	-49	37*	28	-4	-1	50*
O=C(Nc1cccc([N+](=O)[O-])c1)c1ccc2c(c1)C(=O)N(c1ccccn1)C2=O	/	-1	2	-3	1	/
COc1ccc(-n2ncc3c(N4CCC(C(N)=O)CC4)ncnc32)cc1	-19	60*	-70	-3	1	45*
CCOC(=O)CCCCC(=O)c1[nH]c(=O)[nH]c1CSc1nnc2c3ccccc3n(C(C)C)c2n1	40	-17	-6	3	0	/
O=c1c2ccccc2[nH]c(=S)n1C1CCCCC1	40	-13	-20	5	-3	/
O=C(O)c1ccc(N=Nc2c(O)[nH]c3cc(Cl)ccc23)cc1	-36	-332	-91	-1	5	-314
SMILES	CHOP inhibitor	697 NFkB inh	Jurkat NFkB inh	XBP1 UPR activ	UPR CHOP act	697 NFkB conf
COc1cccc(C(=O)N(Cc2ccccc2)Cc2cc3cc4c(cc3[nH]c2=O)OCCO4)c1	7	7	-3	-2	0	/
O=C1N/C(=C\c2ccc(O)cc2)C(=O)c2ccccc21	7	45*	6	2	7	6
COC(=O)COc1ccc(S(=O)(=O)NCCC2=CCCCC2)cc1Cl	59	10	-2	-2	1	/
Cc1cc(C)cc(OCC(=O)Nc2ccncc2)c1	/	-11	7	-2	2	/
Cc1ccc(S(=O)(=O)NC(C)(C)CN2CCc3ccccc3C2)cc1	19	3	5	2	0	/
CCOCCn1c(=NC(=O)CSCC(=O)N2CCOCC2)sc2cc(OC)ccc21	/	4	5	1	-1	/
Oc1ccc(Nc2nc(N3CCCC3)c3ccccc3n2)cc1	/	-43	-15	2	-2	/
COc1ccccc1/C=C1\SC(=S)N(CC(=O)Nc2nnc(C)s2)C1=O	72*	72*	1	-3	-1	3
COc1ccc(CC(=O)Nc2cccc(-c3ccc4nnc(C)n4n3)c2)cc1	6	35	20	0	0	29*
O=C(CCCc1ccccc1)c1ccc2c(c1)OCCO2	89*	-270	42	-9	-9	-210
Cn1nc(-c2ccc(Cl)cc2)c2cc(C(=O)N3CCCC3)sc21	30	56*	9	-3	7	43*
Cc1ccc(C(=O)Nc2cccc(C(F)(F)F)c2)cc1Nc1cncnc1	/	-28	-19	0	1	/
O=C(CN1C(=O)NC2(CCCCC2)C1=O)Oc1ccc2ccc(=O)oc2c1	/	5	3	1	-1	/
CCn1c(SCC(=O)NNC(=O)c2ccccc2)nnc1-c1ccncc1	10	42*	6	-2	-3	-2
CCSc1nnc(NC(=O)c2nc(S(=O)(=O)Cc3ccc(F)cc3)ncc2Cl)s1	/	-64	-2	-8	25	/
Cc1cc(C)c2nc(NC(=O)[C@@H](NC(=O)c3cccc(S(=O)(=O)N4CCOCC4)c3)C(C)C)sc2c1	93*	54*	10	4	3	54*
CC(C)C12CN3CC(C(C)C)(CN(C1)C3c1ccc([N+](=O)[O-])o1)C2=O (configuration not stated)	6	14	-12	-3	2	/
Cc1nn(-c2cccc(Cl)c2)c(Cl)c1/C=N/NC(=O)c1cccs1	13	-314	-36	17	16	-24
Cc1nc2cc(CC(=O)O)ccc2o1	19	18	-8	1	1	/
CCOC(=O)N1CCN(CC(=O)Nc2ccc([N+](=O)[O-])cc2C(=O)Nc2ccccc2F)CC1	32	38*	42	0	-1	39*
Cc1ccccc1-n1cnc2cc(NCc3cccs3)ccc21	-2	-14	8	7	2	/
CC1CCCN(C(=O)CSc2nnc3n(C4CCCC4)c(=O)c4ccccc4n23)C1 (configuration not stated)	-14	35*	7	0	1	-5
